Assays:
Vero = assay: Cytotoxicity against african green monkey Vero cells by neutral red assay; assay type: cell-based; conditions: Chlorocebus sabaeus
Leishmania donovani = assay: Antileishmanial activity against Leishmania donovani by Alamar blue assay; assay type: functional, organism-based
Method in brief: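 L. donovani promastigotes at 2×10^6 cells/ml, 96-well format. Compounds dissolved in DMSO (2 mg ml⁻¹ stock), diluted in culture medium to final concentrations; matching DMSO dilutions as controls. Incubation 72 h at 26 °C; growth read by Alamar blue.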

[1] = tested on: Trypanosoma brucei rhodesiense; assay: […] rhodesiense STIB 900 after 3 days; assay type: functional, organism-based; conditions: STIB 900, 72 h
Method in brief: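 Bloodstream-form trypomastigotes, 8×10^3 per well in 100 μl medium, 96-well plates. Incubated 3 days, then resazurin added and fluorescence read after a further 24 h at 37 °C to gauge parasite growth. IC50 reported.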

Pneumocystis carinii = assay: Antileishmanial activity against Pneumocystis carinii; assay type: functional, organism-based

| SMILES | IC50 [1] | IC50 (Pneumocystis carinii) | IC50 (Vero) | IC90 (Leishmania donovani) | IC50 (Leishmania donovani) |
| --- | --- | --- | --- | --- | --- |
| N=C(N)c1ccc(OCCCCCOc2ccc(C(=N)N)cc2)cc1 [PENTAMIDINE] | 0.05 µM |  | > 100 µM | 9.8 µM |  |
| c1cc(OCCCCCOc2cccc(-c3nc4ccccc4[nH]3)c2)cc(-c2nc3ccccc3[nH]2)c1 | 0.85 µM | 5.2 µM | 12.3 µM | 45.1 µM | 10.3 µM |
| c1ccc2[nH]c(-c3ccc(OCCCCOc4ccc(-c5nc6ccccc6[nH]5)cc4)cc3)nc2c1 | > 60 µM | 169 µM | > 100 µM | 12.9 µM | 4.9 µM |

Further lines, with some results ahead:

| IC50 [1] | IC50 (Pneumocystis carinii) | SMILES | IC50 (Vero) | IC90 (Leishmania donovani) | IC50 (Leishmania donovani) |
| --- | --- | --- | --- | --- | --- |
| > 60 µM | 10.2 µM | c1ccc2[nH]c(-c3ccc(OCCCOc4ccc(-c5nc6ccccc6[nH]5)cc4)cc3)nc2c1 | 27.2 µM | 3.3 µM | 1.5 µM |
| > 60 µM | 54.1 µM | c1ccc2[nH]c(-c3ccc(OCCCCCOc4ccc(-c5nc6ccccc6[nH]5)cc4)cc3)nc2c1 | 28.7 µM | 3.1 µM | 1.4 µM |
| > 60 µM | > 100 µM | c1ccc2[nH]c(-c3ccc(OCCCCCCCOc4ccc(-c5nc6ccccc6[nH]5)cc4)cc3)nc2c1 | 46.1 µM | 56.2 µM | 13.6 µM |
| > 60 µM | > 100 µM | c1ccc2[nH]c(-c3ccc(OCCCCCCOc4ccc(-c5nc6ccccc6[nH]5)cc4)cc3)nc2c1 | 27.9 µM | 53.8 µM | 11.8 µM |
